# Measurements taken from ChEMBL document CHEMBL6177921, “Enhancing the antimycobacterial efficacy of pyridine-4-carbohydrazide: linkage to additional antimicrobial agents via oxocarboxylic acids” (RSC Med Chem, 2025).
# What was measured:
# Assay type in all cases: functional
# [1] = system: Mycobacterium tuberculosis; experiment: Antimycobacterial activity against multidrug sensitive Mycobacterium tuberculosis H37Rv CNCTC 331/88 assessed as bacterial growth inhibition incubated for 14 days by two-fold serial dilution method; settings: H37Rv CNCTC 331/88, 336 h, time 14 day
# [2] = system: Mycobacterium tuberculosis; experiment: Antimycobacterial activity against Mycobacterium tuberculosis H37Rv CNCTC 331/88 assessed as bacterial growth inhibition incubated for 21 days by two fold serial dilution method; settings: H37Rv CNCTC 331/88, 504 h, time 21 day
# Mycobacterium avium [3] = experiment: Antimycobacterial activity against INH/RIF/rifabutin/OFX/EMB resistant Mycobacterium avium CNCTC 330/88 assessed as bacterial growth inhibition incubated for 14 days by two-fold serial dilution method; settings: CNCTC 330/88, 336 h, time 14 day
# Procedure, shortened: (§1)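 M. avium CNCTC 330/88 (stock suspension dilution 10−5) grown in Šula's semisynthetic liquid medium; two-fold serial dilutions 1000 to 1 μM from DMSO stocks (final DMSO 1.0% v/v); final load 1.5 × 10^5 CFU mL−1; MIC read visually as lowest concentration giving complete growth inhibition after 14 and 21 days.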
# Mycobacterium avium [4] = experiment: Antimycobacterial activity against INH/RIF/rifabutin/OFX/EMB resistant Mycobacterium avium CNCTC 330/88 assessed as bacterial growth inhibition incubated for 21 days by two-fold serial dilution method; settings: CNCTC 330/88, 504 h, time 21 day; procedure, shortened: as §1
# Mycobacterium kansasii [5] = experiment: Antimycobacterial activity against INH/RIF/rifabutin/OFX/EMB Mycobacterium kansasii CNCTC 6509/96 clinical isolate assessed as bacterial growth inhibition incubated for 7 days by two-fold serial dilution method; settings: CNCTC 6509/96, 168 h, time 7 day
# Procedure, shortened: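 Šula's liquid semisynthetic medium; M. kansasii clinical isolate 6509/96 used at stock dilution 10−4, final ~1.5 × 10^5 CFU mL−1. Two-fold dilutions ran 1000–1 μM with final DMSO 1.0% (v/v). MIC was read visually as complete growth inhibition after 7, 14 and 21 days.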
# Mycobacterium kansasii [6] = experiment: Antimycobacterial activity against multi-drug resistant Mycobacterium kansasii CNCTC 6509/96 clinical isolate assessed as bacterial growth inhibition incubated for 14 days by two-fold serial dilution method; settings: CNCTC 6509/96, 336 h, time 14 day
# Procedure, shortened: (§2)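 M. kansasii clinical isolate 6509/96 (stock dilution 10−4) in Šula's semisynthetic liquid medium; two-fold serial dilutions 1000 to 1 μM, DMSO final 1.0% v/v; final load 1.5 × 10^5 CFU mL−1; MIC read visually as complete growth inhibition at 7, 14 and 21 days.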
# Mycobacterium kansasii [7] = experiment: Antimycobacterial activity against multi-drug resistant Mycobacterium kansasii clinical isolate CNCTC 6509/96 assessed as bacterial growth inhibition incubated for 21 days by two-fold serial dilution method; settings: CNCTC 6509/96, 504 h, time 21 day; procedure, shortened: as §2
# Candida albicans [8] = experiment: Antifungal activity against Candida albicans ATCC 24443 measured after 24 to 48 hrs by microdilution broth method; settings: time 24-48 hrs
# Procedure, shortened: (§3)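 Yeast broth microdilution per EUCAST, slightly modified. Medium was RPMI-1640 with 2% glucose, MOPS-buffered to pH 7.0. Compounds were tested at 0.98–500 μM with final DMSO ≤1.0% (v/v). Inoculum came from 18–24 h cultures, final ~1–5 × 10^5 CFU mL−1. Plates were incubated statically, dark and humidified, at 35 ± 2 °C. MIC was read visually at 24 and 48 h (no visible growth).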
# Candida albicans [9] = experiment: Antifungal activity against Candida albicans CCM 8320 measured after 24 to 48 hrs by microdilution broth method; settings: time 24-48 hrs; procedure, shortened: as §3
# Pichia kudriavzevii [10] = experiment: Antifungal activity against Candida krusei ATCC 6258 measured after 24 to 48 hrs by microdilution broth method; settings: time 24-48 hrs; procedure, shortened: as §3
# Pichia kudriavzevii [11] = experiment: Antifungal activity against Candida krusei CCM 8271 measured after 24 to 48 hrs by microdilution broth method; settings: time 24-48 hrs; procedure, shortened: as §3
# Candida parapsilosis [12] = experiment: Antifungal activity against Candida parapsilosis ATCC 22019 measured after 24 to 48 hrs by microdilution broth method; settings: Lodderomyces parapsilosis, time 24-48 hrs; procedure, shortened: as §3
# Candida parapsilosis [13] = experiment: Antifungal activity against Candida parapsilosis CCM 8260 measured after 24 to 48 hrs by microdilution broth method; settings: Lodderomyces parapsilosis, time 24-48 hrs; procedure, shortened: as §3
# Candida tropicalis [14] = experiment: Antifungal activity against Candida tropicalis ATCC 750 measured after 24 to 48 hrs by microdilution broth method; settings: time 24-48 hrs; procedure, shortened: as §3
# Candida tropicalis [15] = experiment: Antifungal activity against Candida tropicalis CCM 8264 measured after 24 to 48 hrs by microdilution broth method; settings: time 24-48 hrs; procedure, shortened: as §3
# Aspergillus fumigatus = experiment: Antifungal activity against Aspergillus fumigatus ATCC 204305 measured after 24 to 48 hrs by microdilution broth method; settings: time 24-48 hrs
# Procedure, shortened: (§4)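 Filamentous fungi tested by broth microdilution per EUCAST with minor changes. Compounds were tested at 0.98–500 μM with final DMSO ≤1.0% (v/v). Plates were incubated statically, dark and humidified, at 35 ± 2 °C for 24 and 48 h. MIC was the lowest concentration showing no visible growth.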
# Aspergillus flavus = experiment: Antifungal activity against Aspergillus flavus CCM 8363 measured after 24 to 48 hrs by microdilution broth method; settings: time 24-48 hrs; procedure, shortened: as §4
# Lichtheimia corymbifera = experiment: Antifungal activity against Lichtheimia corymbifera CCM 8077 measured after 24 to 48 hrs by microdilution broth method; settings: time 24-48 hrs; procedure, shortened: as §4
# [16] = system: Trichophyton interdigitale; experiment: Antifungal activity against Trichophyton interdigitale ATCC 9533 measured after 24 to 48 hrs by microdilution broth method; settings: time 24-48 hrs
# [17] = system: Trichophyton interdigitale; experiment: Antifungal activity against Trichophyton interdigitale CCM 8377 measured after 24 to 48 hrs by microdilution broth method; settings: time 24-48 hrs
SMILES,MIC [1] [µM],MIC [2] [µM],MIC (Mycobacterium avium [3]) [µM],MIC (Mycobacterium avium [4]) [µM],MIC (Mycobacterium kansasii [5]) [µM],MIC (Mycobacterium kansasii [6]) [µM],MIC (Mycobacterium kansasii [7]) [µM],MIC (Candida albicans [8]) [µM],MIC (Candida albicans [9]) [µM],MIC (Pichia kudriavzevii [10]) [µM],MIC (Pichia kudriavzevii [11]) [µM],MIC (Candida parapsilosis [12]) [µM],MIC (Candida parapsilosis [13]) [µM],MIC (Candida tropicalis [14]) [µM],MIC (Candida tropicalis [15]) [µM],MIC (Aspergillus fumigatus) [µM],MIC (Aspergillus flavus) [µM],MIC (Lichtheimia corymbifera) [µM],MIC [16] [µM],MIC [17] [µM]
O=C(/C=N/NC(=O)c1ccncc1)Nc1ccc(S(=O)(=O)Nc2nccs2)cc1,2,4,250,500,8,8,8,,,,,,,,,,,,,
Nc1ccc(S(=O)(=O)Nc2ccc(Oc3ccc(Cl)cc3)c(Cl)c2)cc1,125,125,125,125,125,125,125,,,,,,,,,,,,,
C/C(=N\NC(=O)c1ccncc1)C(=O)Nc1ccc(S(N)(=O)=O)cc1,2,2,≥ 1000,≥ 1000,32,64,64,> 500,> 500,> 500,> 500,> 500,> 500,> 500,> 500,> 500,> 500,> 500,> 500,> 500
C/C(=N\NC(=O)c1ccncc1)C(=O)Nc1ccc(NC(=O)/C(C)=N/NC(=O)c2ccncc2)cc1,64,64,250,250,250,250,250,,,,,,,,,,,,,
C/C(=N\NC(=O)c1ccncc1)C(=O)Nc1ccc(S(=O)(=O)Nc2nccs2)cc1,1,1,≥ 1000,≥ 1000,16,16,16,> 500,> 500,> 500,> 500,> 500,> 500,> 500,> 500,> 500,> 500,> 500,> 500,> 500
Nc1ccc(S(=O)(=O)Nc2ccccc2Oc2ccccc2)cc1,250,250,500,1000,500,500,500,,,,,,,,,,,,,
C/C(=N\NC(=O)c1ccncc1)C(=O)Nc1ccc(S(=O)(=O)Nc2ncccn2)cc1,2,2,1000,≥ 1000,32,64,64,> 500,> 500,> 500,> 500,> 500,> 500,> 500,> 500,> 500,> 500,> 500,> 500,> 500
Nc1ccc(S(=O)(=O)Nc2ccc(Sc3ccc([N+](=O)[O-])cc3)cc2)cc1,125,≥ 1000,≥ 1000,≥ 1000,8,≥ 1000,≥ 1000,,,,,,,,,,,,,
O=C(O)/C=N/NC(=O)c1ccncc1,0.25,0.5,250,> 250,4,4,8,,,,,,,,,,,,,
C/C(=N\NC(=O)c1ccncc1)C(=O)Nc1ccc(S(=O)(=O)Nc2nc(C)cc(C)n2)cc1,1,1,500,500,16,32,32,> 500,> 500,> 500,> 500,> 500,> 500,> 500,> 500,> 500,> 500,> 500,> 500,> 500
C/C(=N\NC(=O)c1ccncc1)C(=O)O [PYRUVIC ACID ISONIAZID],1,1,500,> 1000,8,16,16,,,,,,,,,,,,,
